Laboratory results: ChEMBL document CHEMBL3774373, “Activity and Predicted Nephrotoxicity of Synthetic Antibiotics Based on Polymyxin B” (J Med Chem, 2016)
≈ marks a conversion by molar mass, not a printed value. Bridge positions count the residues as written; N and C are the ends. Square brackets hold non-standard residues; d marks the D form. Peptide text beside a SMILES is read from it. * marks the point of attachment. ξ: configuration not given here. Bip = N[C@@H](Cc1ccc(-c2ccccc2)cc1)C(=O)O; ξGly(octyl) = CCCCCCCCC(N)C(=O)O; dDab = NCC[C@@H](N)C(=O)O; hSer = N[C@@H](CCO)C(=O)O; Octanoyl = CCCCCCCC(=O)*; Dab = NCC[C@H](N)C(=O)O

How the values were obtained:
Acinetobacter baumannii [1] = assay: Antibacterial activity against clinical isolate carbapenem and polymyxin resistant Acinetobacter baumannii Ptyela 100734512:2 after 18 hrs by 2 fold serial dilution method; format: functional; conditions: Ptyela 100734512:2, 18 h
Outline: (§1)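 Polymyxin-resistant clinical isolates were grown overnight at 37 °C in NB or MHB with shaking, diluted 50-fold in MHB and grown 1.5–3 h to mid-log phase. The inoculum was 5×10^5 CFU/mL. Compounds were 2-fold broth serial dilutions, final 32 to 0.015 μg/mL; the polymyxin controls ran 128–0.06 μg/mL. The MIC was the lowest concentration with no visible growth after 18 h at 37 °C.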

Klebsiella pneumoniae [2] = assay: Antibacterial activity against Klebsiella pneumoniae ATCC BAA-2146 expressing NDM-1 after 18 hrs by 2 fold serial dilution method; format: functional; conditions: ATCC BAA-2146, 18 h
Outline: (§2)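 Overnight cultures at 37 °C in nutrient or Mueller Hinton broth with shaking were diluted 50-fold in MHB and grown 1.5–3 h to mid-log phase. The inoculum was 5×10^5 CFU/mL in MHB. Compounds were 2-fold serially diluted, final 32 to 0.015 μg/mL. After 18 h at 37 °C, the MIC was read visually as the lowest concentration with no visible growth.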

Acinetobacter baumannii [3] = assay: Antibacterial activity against Acinetobacter baumannii ATCC 19606 after 18 hrs by 2 fold serial dilution method; format: functional; conditions: ATCC 19606, 18 h
Outline: (§3)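 Overnight cultures in nutrient or Mueller Hinton broth at 37 °C with shaking, diluted 50-fold into fresh MHB and grown 1.5–3 h to mid-log. Inoculum 5×10^5 CFU/mL in 2-fold serial dilutions, final range 32 to 0.015 μg/mL. MIC read visually after 18 h at 37 °C as the lowest concentration with no visible growth.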

[4] = Cytotoxicity against human HepG2 cells after 24 hrs by resazurin assay; format: cell-based; conditions: HepG2 cells
Klebsiella pneumoniae [5] = assay: Antibacterial activity against clinical isolate carbapenem and polymyxin resistant Klebsiella pneumoniae Koprana 100650661:1 after 18 hrs by 2 fold serial dilution method; format: functional; conditions: Koprana 100650661:1, 18 h; outline: as §1
Klebsiella pneumoniae [6] = assay: Antibacterial activity against clinical isolate carbapenem and polymyxin resistant Klebsiella pneumoniae 138-16357-20362 after 18 hrs by 2 fold serial dilution method; format: functional; conditions: 138-16357-20362, 18 h; outline: as §1
Pseudomonas aeruginosa [7] = assay: Antibacterial activity against Pseudomonas aeruginosa ATCC 27853 after 18 hrs by 2 fold serial dilution method; format: functional; conditions: ATCC 27853, 18 h; outline: as §3
Staphylococcus aureus = assay: microbe, parasite or virus in culture; conditions: ATCC 25923, 18 h
Klebsiella pneumoniae [8] = assay: Antibacterial activity against Klebsiella pneumoniae ATCC 13883 after 18 hrs by 2 fold serial dilution method; format: functional; conditions: ATCC 13883, 18 h; outline: as §3
Klebsiella pneumoniae [9] = assay: Antibacterial activity against multidrug resistant Klebsiella pneumoniae ATCC 700603 after 18 hrs by 2 fold serial dilution method; format: functional; conditions: Klebsiella pneumoniae, 700603, 18 h; outline: as §2
Pseudomonas aeruginosa [10] = assay: Antibacterial activity against clinical isolate polymyxin resistant Pseudomonas aeruginosa PA9704 after 18 hrs by 2 fold serial dilution method; format: functional; conditions: PA9704, 18 h; outline: as §1
Pseudomonas aeruginosa [11] = assay: Antibacterial activity against clinical isolate polymyxin resistant Pseudomonas aeruginosa FADDI-PA070 after 18 hrs by 2 fold serial dilution method; format: functional; conditions: FADDI-PA070, 18 h; outline: as §1
Escherichia coli = assay: Antibacterial activity against Escherichia coli ATCC 25922 after 18 hrs by 2 fold serial dilution method; format: functional; conditions: ATCC 25922, 18 h; outline: as §3

Compound	MIC (Acinetobacter baumannii [1]) [µg/mL]	MIC (Klebsiella pneumoniae [2]) [µg/mL]	MIC (Acinetobacter baumannii [3]) [µg/mL]	CC50 at 24 h [4] [µM]	MIC (Klebsiella pneumoniae [5]) [µg/mL]	MIC (Klebsiella pneumoniae [6]) [µg/mL]	MIC (Pseudomonas aeruginosa [7]) [µg/mL]	MIC (Staphylococcus aureus) [µg/mL]	MIC (Klebsiella pneumoniae [8]) [µg/mL]	MIC (Klebsiella pneumoniae [9]) [µg/mL]	MIC (Pseudomonas aeruginosa [10]) [µg/mL]	MIC (Pseudomonas aeruginosa [11]) [µg/mL]	MIC (Escherichia coli) [µg/mL]
CCCCCCCC(=O)N[C@@H](CCN)C(=O)N[C@H](C(=O)N[C@@H](CCN)C(=O)N[C@H]1CCNC(=O)[C@H]([C@@H](C)O)NC(=O)[C@H](CCN)NC(=O)[C@H](CCN)NC(=O)[C@H](Cc2ccc(-c3ccccc3)cc2)NC(=O)[C@@H](Cc2ccccc2)NC(=O)[C@H](CCN)NC1=O)[C@@H](C)O (Octanoyl-[Dab]T[Dab][Dab][Dab][dF][Bip][Dab][Dab]T; lactam 4-C)	32 (≈ 24.6 µM)	1 (≈ 0.769 µM)	1 (≈ 0.769 µM)	117	32 (≈ 24.6 µM)	> 32	2 (≈ 1.54 µM)	8 (≈ 6.16 µM)	4 (≈ 3.08 µM)	2 (≈ 1.54 µM)	16 (≈ 12.3 µM)	16 (≈ 12.3 µM)	1 (≈ 0.769 µM)
CCCCCCCCC1NC(=O)[C@@H](Cc2ccccc2)NC(=O)[C@H](CCN)NC(=O)[C@@H](NC(=O)[C@H](CCN)NC(=O)[C@@H](NC(=O)[C@H](CCN)NC(=O)CCCCCCC)[C@@H](C)O)CCNC(=O)[C@H]([C@@H](C)O)NC(=O)[C@H](CCN)NC(=O)[C@H](CCN)NC1=O (stereo not given in full) (Octanoyl-[Dab]T[Dab][Dab][Dab][dF][ξGly(octyl)][Dab][Dab]T; lactam 4-C)	8 (≈ 6.42 µM)	1 (≈ 0.803 µM)	1 (≈ 0.803 µM)	116	32 (≈ 25.7 µM)	32 (≈ 25.7 µM)	2 (≈ 1.61 µM)	8 (≈ 6.42 µM)	2 (≈ 1.61 µM)	2 (≈ 1.61 µM)	8 (≈ 6.42 µM)	16 (≈ 12.8 µM)	1 (≈ 0.803 µM)
CCCCCCCCC1NC(=O)[C@H](CCN)NC(=O)[C@@H](NC(=O)[C@H](CCN)NC(=O)[C@@H](NC(=O)[C@H](CCN)NC(=O)CCCCCCC)[C@@H](C)O)CCNC(=O)[C@H]([C@@H](C)O)NC(=O)[C@H](CCN)NC(=O)[C@H](CCN)NC(=O)[C@H](CC(C)C)NC1=O (stereo not given in full) (Octanoyl-[Dab]T[Dab][Dab][Dab][ξGly(octyl)]L[Dab][Dab]T; lactam 4-C)	16 (≈ 13.2 µM)	1 (≈ 0.825 µM)	1 (≈ 0.825 µM)	254	16 (≈ 13.2 µM)	16 (≈ 13.2 µM)	2 (≈ 1.65 µM)	16 (≈ 13.2 µM)	2 (≈ 1.65 µM)	1 (≈ 0.825 µM)	8 (≈ 6.6 µM)	4 (≈ 3.3 µM)	2 (≈ 1.65 µM)
CCCCCCCC(=O)N[C@@H](CCN)C(=O)N[C@H](C(=O)N[C@@H](CCN)C(=O)N[C@H]1CCNC(=O)[C@H]([C@@H](C)O)NC(=O)[C@H](CCN)NC(=O)[C@H](CCN)NC(=O)[C@H](CC(C)C)NC(=O)[C@@H](Cc2ccccc2)NC(=O)[C@H](CCO)NC1=O)[C@@H](C)O (Octanoyl-[Dab]T[Dab][Dab][hSer][dF]L[Dab][Dab]T; lactam 4-C)	> 32	32 (≈ 26.9 µM)	> 32	> 300	> 32	> 32	> 32	> 32	> 32	> 32	> 32	> 32	16 (≈ 13.4 µM)
CCCCCCCC(=O)N[C@@H](CCN)C(=O)N[C@H](C(=O)N[C@H](CCN)C(=O)N[C@H]1CCNC(=O)[C@H]([C@@H](C)O)NC(=O)[C@H](CCN)NC(=O)[C@H](CCN)NC(=O)[C@H](CC(C)C)NC(=O)[C@@H](Cc2ccccc2)NC(=O)[C@H](CCN)NC1=O)[C@@H](C)O (Octanoyl-[Dab]T[dDab][Dab][Dab][dF]L[Dab][Dab]T; lactam 4-C)	> 32	4 (≈ 3.36 µM)	1 (≈ 0.841 µM)	> 300	> 32	> 32	2 (≈ 1.68 µM)	> 32	0.5 (≈ 0.42 µM)	1 (≈ 0.841 µM)	32 (≈ 26.9 µM)	> 32	4 (≈ 3.36 µM)
